From ChEMBL document CHEMBL1138407, “Bioactive bibenzyl derivatives and fluorenones from Dendrobium nobile” (J Nat Prod, 2007)
The source made the active and inactive calls. The rule behind the calls is not given here.

What was measured:
[1] = test system: Radical scavenging activity; assay: Antioxidant activity assessed by DPPH radical scavenging assay; assay type: functional
Procedure, shortened: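 Test samples at several concentrations in EtOH mixed 1:1 by volume with a 200 μM DPPH solution in EtOH. After 1 min shaking, incubated 30 min at room temperature in the dark, then A517 read. Sample-only wells without DPPH corrected for colour. Done in triplicate, reported as mean ± SD. IC50 is the sample concentration scavenging 50% of DPPH.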

[2] = Antioxidant activity assessed by ORAC assay; assay type: functional
Procedure, shortened: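 Samples at several concentrations combined with potassium phosphate buffer (7.5 mM as added) and sodium fluorescein probe (63 nM as added), then preincubated 5 min at 37 °C. Reaction started with AAPH (12.8 mM as added). Fluorescence (ex 485/em 538 nm) read every 2 min until decay neared zero. Trolox standard. Done in triplicate, reported as mean ± SD in μmol Trolox equivalents per μmol sample.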

[3] = Cytotoxicity against murine RAW 264.7 cells by MTT assay; assay type: cell-based; conditions: mouse
Procedure, shortened: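 MTT viability measured in RAW 264.7 cultures from the LPS/IFN-γ-stimulated NO assay, in duplicate, to flag cytotoxic concentration ranges.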

RAW = assay: Inhibition of LPS and IFN-gamma-activated NO production in murine RAW 264.7 cells; conditions: Mus musculus

COc1ccc(CCc2cc(OC)c(O)c(OC)c2)cc1OC
IC50 [1]: 14 µM | Activity [2]: Active | Activity [3]: Toxic

COc1cc(CC(O)c2cc(OC)c(O)c(OC)c2)ccc1O (stereo not given) [NOBILIN D]
IC50 [1]: 19.9 µM | Activity [2]: Active | IC50 (RAW): 15.3 µM

COc1cc(CCc2cc(OC)c(OC)c(OC)c2)ccc1O
IC50 [1]: 21.8 µM | Activity [2]: Active | Activity [3]: Toxic

COc1cc(O)cc(CCc2ccc(O)c(OC)c2)c1 [GIGANTOL]
IC50 [1]: 56.4 µM | Activity [2]: Active | IC50 (RAW): 32.9 µM

Oc1ccc(/C=C/c2cc(O)cc(O)c2)cc1 [RESVERATROL]
IC50 (RAW): 23.5 µM

COc1cc(O)cc2c1-c1ccc(O)cc1C2=O [NOBILONE]
IC50 [1]: > 200 µM | Activity [2]: Active | IC50 (RAW): 38.1 µM

COc1ccc(CCc2cc(OC)c(OC)c(OC)c2)cc1OC
IC50 [1]: > 200 µM | Activity [2]: inactive | IC50 (RAW): 48.2 µM

COc1cc(O)cc2c1-c1c(O)ccc(O)c1C2=O
IC50 [1]: 16.2 µM | Activity [2]: Active | IC50 (RAW): 13.4 µM

O=C1O[C@H]([C@@H](O)CO)C(O)=C1O [ASCORBIC ACID]
IC50 [1]: 18 µM

COc1cccc(CCc2cc(O)c(O)c(OC)c2)c1
IC50 [1]: 40.3 µM

COc1cc(CCc2cc(OC)c(O)c(OC)c2)ccc1O [MOSCATILIN]
IC50 [1]: 14.5 µM | Activity [2]: Active | IC50 (RAW): 36.8 µM

Cc1cc(C(C)(C)C)c(O)c(C(C)(C)C)c1 [BUTYLATED HYDROXYTOLUENE]
IC50 [1]: 90.9 µM

COc1cccc(CCc2cc(OC)c(O)c3c2C(Cc2cccc(OC)c2)c2cc(O)c(O)c(OC)c2O3)c1 (stereo not given) [NOBILIN E]
IC50 [1]: 21 µM | IC50 (RAW): 19.2 µM
